# Hits are enriched below; roughly 3.5% of the tested compounds scored in any of these assays.
# RGS4 act: RGS4 potentiation or activation | 310,000 tested, 0.92% active | B-score at 10 µM | HEK293 M3R/inducible RGS4, carbachol calcium flux Fluo4; hits give low values | AID 463111;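 active = B-score of the integrated calcium signal more than 4 SD below the library mean, with starting fluorescence not abnormally high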;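 also: negative B-score means reduced calcium response which marks RGS4 activation or potentiation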
#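 test system = HEK293 cells with stable M3R and inducible RGS4 | schedule = recording 10 s baseline at 1 Hz, 100 s post-agonist | technique = Fluo4-AM (2 µM) calcium-flux fluorescence, kinetic read | measure = Agonist-evoked peak-minus-minimum fluorescence over baseline, integrated ratio, B score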
# RGS4 block: human RGS4 inhibition; HEK293 M3R/RGS4 inducible, Fluo-4 calcium flux; hits give high values; triggered by carbachol at its EC20; B-score at 10 µM; 310,000 tested, 0.45% active;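 active = B-score, a plate-corrected calcium signal, over three deviations above library mean, with baseline fluorescence within five deviations of library mean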;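 also: RGS4 expression induced by doxycycline in cells with stable M3 receptor; B-score is computed from the integrated fluorescence ratio over baseline after carbachol; higher B-score means a larger calcium signal and so more RGS4 inhibition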
# Target sequence (P49798 whole entry, looked up): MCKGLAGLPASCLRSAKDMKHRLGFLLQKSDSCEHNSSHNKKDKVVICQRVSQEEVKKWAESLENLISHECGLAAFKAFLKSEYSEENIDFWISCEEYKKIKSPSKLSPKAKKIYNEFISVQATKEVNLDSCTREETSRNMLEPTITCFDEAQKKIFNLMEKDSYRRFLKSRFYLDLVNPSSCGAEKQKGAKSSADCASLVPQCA
# MrgX1 antagonist: blocks BAM8-22 activation of human MrgX1 receptor; Q96LB2; MRGX1-HEK293 calcium flux, Fluo-4, BAM8-22 antagonism; hits give low values; B-score at 10 µM; 310,000 tested, 1.3% active; AID 588676;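 active = calcium-response B-score plate-corrected more than 3 library SD below zero, starting fluorescence within 5 deviations, no agonist response on first addition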;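 also: peak minus trough fluorescence over baseline after final BAM8-22 challenge near maximal dose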
# Target sequence (Q96LB2 whole entry, looked up): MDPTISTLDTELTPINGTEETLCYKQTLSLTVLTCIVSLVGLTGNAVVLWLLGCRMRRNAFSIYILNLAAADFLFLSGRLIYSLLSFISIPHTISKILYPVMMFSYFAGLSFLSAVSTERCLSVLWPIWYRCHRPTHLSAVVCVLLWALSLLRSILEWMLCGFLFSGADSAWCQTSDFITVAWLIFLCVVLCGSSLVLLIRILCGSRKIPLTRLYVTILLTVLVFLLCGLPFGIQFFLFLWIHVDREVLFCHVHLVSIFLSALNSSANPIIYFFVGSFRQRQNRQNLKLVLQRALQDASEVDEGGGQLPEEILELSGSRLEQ
# MrgX1 allo act: human MrgX1 positive allosteric modulation, primary screen | 310,000 tested, 0.63% active | AID 588675 | MrgX1-HEK293, Fluo-4 calcium flux, FDSS; hits give high values | B-score at 10 µM;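 active = plate-corrected calcium response at least 3 library SD above typical, normal starting fluorescence, not activating the receptor alone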;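 also: compound read alongside a low EC10 to EC30 dose of BAM8-22 agonist; peak minus trough fluorescence over baseline measured at the second addition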
# MrgX1 ag: activates human MrgX1 receptor signaling. B-score at 10 µM. MrgX1-HEK293 cells, Fluo-4 calcium fluorescence, agonist mode; hits give high values. AID 588627. 310,000 tested, 0.44% active. Q96LB2;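 active = calcium response B-score plate-corrected fluorescence ratio at least 3 library SD, with starting fluorescence B-score inside 5 SD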
#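 Test system: Stable human MrgX1 HEK293 cell line | Schedule: Overnight plating before 1 h dye loading | Read-out basis: Baseline-normalised fluorescence change ratio, B-scored | Detection: Kinetic calcium dye fluorescence, Fluo-4 NW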
# RGS4 block valid: validation of RGS4 inhibitors; shares compounds with RGS4 block; HEK293 M3R/RGS4, carbachol calcium Fluo-4 fluorescence; carbachol added at its EC20; 0 = buffer wells, 100 = carbachol control; calcium response, % at 10 µM; 1,700 tested, 65% active;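 active = duplicate-averaged calcium response above the buffer-only control mean plus 5 SD of those controls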;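 also: integrated fluorescence ratio F max minus min over baseline F0; higher response in RGS4-induced cells means RGS4 inhibition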
# RGS4 uninduced: checks RGS4 inhibitor effects in non-induced HEK293 M3R cells; shares compounds with RGS4 block; carbachol calcium Fluo-4; submaximal (EC20) carbachol stimulus; buffer wells 0%, carbachol control wells 100%; activity (percent), % at 10 µM; 1,900 tested, 20% active; AID 493000; call rule not given here;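 also: RGS4 induction absent so cells express M3R without RGS4; higher means more calcium signal and flags a non-specific hit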
# M3R basal Ca ctr: second RGS4 inhibitor counter-screen in uninduced cells lacking carbachol | AID 493001 | 1,900 tested, 22% active | HEK293 M3R/RGS4 non-induced, Fluo-4 calcium, no carbachol; normalised: buffer wells 0%, carbachol wells 100% | calcium response (agonist-mode artifact), % at 10 µM | shares compounds with RGS4 block;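 active = duplicate-averaged calcium rise in uninduced cells above buffer wells' mean plus 5 SD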
# MrgX1 ag confirm: confirmation of human MrgX1 receptor agonists | AID 602412 | 600 tested, 78% active | shares compounds with MrgX1 ag | MrgX1-HEK293, Fluo-4 calcium fluorescence, FDSS | activation, % at 10 µM;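 active = calcium signal rise, corrected for plate position, at least 3 library SD high, with starting brightness within 5 such deviations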
# MrgX1 allo conf: human MrgX1 positive allosteric modulation, re-confirmation | activation (ratio percentage), % at 10 µM | 1,200 tested, 13% active | MrgX1-HEK293, Fluo-4 calcium fluorescence, FDSS | shares compounds with MrgX1 allo act;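 active = ratio at least 3 SD above the weak peptide control, stable starting fluorescence, no direct agonism earlier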;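 also: compound followed by low BAM8-22 agonist challenge near EC20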
# MrgX1 antag conf: confirmation of human MrgX1 receptor antagonists; shares compounds with MrgX1 antagonist; MrgX1-HEK293, BAM8-22 calcium flux, Fluo-4; hits give low values; remaining BAM8-22 calcium response % of control (hits give low values), % at 10 µM; 2,300 tested, 19% active; AID 602420;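 active = remaining agonist calcium response no higher than 100% minus 3 SD of agonist-only control wells, with starting fluorescence near control levels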;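 also: agonist BAM8-22 given at a near maximal EC90 to ECmax level; peak minus minimum fluorescence divided by baseline after agonist addition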
# HEK293 Ca flux: activity in parental HEK293 cells lacking MrgX1; fluorescence ratio F(max-min)/F0 at 10 µM; 4,000 tested, 2% active; AID 624111; Fluo-4 calcium fluorescence, FDSS; shares compounds with MrgX1 antagonist;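 active = duplicate-averaged calcium fluorescence ratio at least three times the standard deviation of buffer wells, a nonspecific response in parental cells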
# HEK293 Ca counter: MrgX1 allosteric activator counter-screen hit in parental HEK293 cells | shares compounds with MrgX1 antagonist | parental HEK293 calcium flux, Fluo-4 fluorescence ratio; hits give high values | fluorescence ratio F(max-min)/F0 at 10 µM | 4,000 tested, 0.4% active | AID 624114;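 active = calcium fluorescence ratio, averaged over duplicates, at least 3 SD of the buffer-well ratio, meaning a nonspecific response in receptor-free cells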;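 also: untransfected parental HEK293 lacking MrgX1 used as counterscreen for MrgX1 allosteric activators; fluorescence change taken during the second addition on a kinetic imager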
# HEK293 Ca cntr2: activity in parental HEK293 cells lacking MrgX1 receptor | shares compounds with MrgX1 antagonist | Fluo-4 calcium fluorescence (FDSS); hits give high values | fluorescence ratio F(max-min)/F0 at 10 µM | 4,000 tested, 8.7% active;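 active = calcium fluorescence ratio at least three times the spread of buffer wells, meaning a non-specific response in parental cells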
# The depositor's hits bear a star; i = inactive; . = no result shown.
SMILES,RGS4 act,RGS4 block,MrgX1 antagonist,MrgX1 allo act,MrgX1 ag,HEK293 Ca flux,HEK293 Ca counter,HEK293 Ca cntr2,others
CC1(C)CSC(=NCc2ccccc2)N1,i,i,i,i,164*,i,i,129*,MrgX1 ag confirm=677%*
COc1cccc(C2(C#N)CCN(C)CC2)c1,i,i,i,6.5*,i,i,i,i,MrgX1 allo conf=i
CCN(CC)c1ccc(N=Cc2c(O)n(Cc3ccco3)c(=O)[nH]c2=O)cc1,i,i,i,i,i,.,.,.,
N[C@@H](Cc1cc(Br)c(O)c(Br)c1)C(=O)O,i,6.7*,i,i,i,.,.,.,RGS4 block valid=12%*;RGS4 uninduced=i;M3R basal Ca ctr=i
NCC(O)c1cc(O)c(O)cc1F (stereo unspecified),.,.,i,6.5*,i,i,i,i,MrgX1 allo conf=i
CC(=O)OC1N=C(c2ccccc2Cl)c2cc(Br)ccc2N(C)C1=O (stereo unspecified),i,i,i,i,i,.,.,.,
COC(=O)C1=C(c2cc3ccccc3o2)C[C@@H]2CC[C@H]1N2C(=O)NCc1ccc(F)cc1,i,i,i,7.9*,i,i,i,i,MrgX1 allo conf=i
O=CC(Cl)P(=O)(N1CCOCC1)N1CCOCC1 (stereo unspecified),i,i,i,i,i,.,.,.,
NC1=Nc2ccccc2Oc2ccccc21,i,i,i,i,55*,i,i,i,MrgX1 ag confirm=226%*
O=C1/C(=C\c2ccc([N+](=O)[O-])cc2)N2CCC1CC2,i,5.9*,i,i,i,.,.,.,RGS4 block valid=5.0%*;RGS4 uninduced=i;M3R basal Ca ctr=i
COc1cc2c(cc1O)C[C@H]1c3c(cc(O)c(OC)c3-2)CCN1C,.,.,i,i,i,.,.,.,
COC(=O)C(O)(c1ccc(N(C)C(=O)c2ccc(Cl)c(Cl)c2)cc1)C(F)(F)F (stereo unspecified),i,i,-7.8*,i,i,i,i,i,MrgX1 antag conf=i
COC(=O)C1=C(c2ccc(S(C)(=O)=O)cc2)C[C@@H]2CC[C@H]1N2C(=O)N1CCC(O)CC1,i,i,i,i,i,.,.,.,
COc1ccc(Cn2c(O)c(C=NCCN3CCOCC3)c(=O)[nH]c2=O)cc1,i,i,i,i,i,.,.,.,
COc1ccc(Cn2c(O)c(/C=N/NC(=O)c3ccncc3)c(=O)[nH]c2=O)cc1,i,i,i,i,i,.,.,.,
OC12Oc3ccccc3C=C1N1CCC2CC1 (stereo unspecified),i,i,i,i,i,.,.,.,
O=C1NC(=O)N(Cc2ccccc2)C(=O)/C1=C/C=C/c1ccco1,i,7*,i,i,31*,.,.,.,RGS4 block valid=11%*;RGS4 uninduced=i;M3R basal Ca ctr=22%*
CCCN1C2CCCC1CC(NC(C)=O)C2 (stereo unspecified),i,i,i,i,50*,i,i,i,MrgX1 ag confirm=i
CCCCn1c(=O)c(C(=O)NC(C)c2ccccc2)c(O)c2ccccc21 (stereo unspecified),i,i,i,9.1*,i,i,50*,i,MrgX1 allo conf=i
C=Cn1c(P(=S)(N2CCOCC2)N2CCOCC2)cc2c1CCCC2,i,i,i,i,66*,i,i,i,MrgX1 ag confirm=i
COC(=O)C1=C(c2ccccc2)C[C@@H]2CC[C@H]1N2C(=O)NCCNC(C)=O,i,i,i,i,i,.,.,.,
CCOC(=O)C1=C(N)Oc2c(c(=O)oc3ccccc23)C12C(=O)N(C)c1ccccc12 (stereo unspecified),i,i,i,8.5*,i,i,i,i,MrgX1 allo conf=16%*
O=C(CCc1nnc2ccc(NCc3ccc(F)cc3)nn12)N1CCC2(CC1)OCCO2,i,i,i,i,i,.,.,.,
CN(C)c1cccc2c(C#N)ccc(N(C)C)c12,i,i,i,i,i,.,.,.,
Cc1ccc2c(c1)=NC(=O)/C(=C/c1c(O)[nH]c(=O)[nH]c1=O)C=2,i,i,i,i,i,.,.,.,RGS4 uninduced=i;M3R basal Ca ctr=i
CCOc1ccc(N2C(=O)CC(=O)NC2=O)cc1,i,i,i,i,i,.,.,.,
CNC(=O)OCc1n(C)cc[n+]1C,i,i,i,i,i,.,.,.,
O=C1CCCN1CC#CCN1CCCC1,i,i,i,i,52*,i,i,49*,MrgX1 ag confirm=226%*
FC(F)(F)c1ccc2c(c1)NP(=S)(N1CCOCC1)c1nccn1-2 (stereo unspecified),i,i,i,i,i,.,.,.,
CN1C(=O)/C(=C/c2ccc(Cl)s2)C(=O)NC1=S,i,9.9*,i,i,i,.,.,.,RGS4 block valid=5.5%*;RGS4 uninduced=i;M3R basal Ca ctr=i

# Bioassay records from PubChem BioAssay.
